Screening results (PubChem BioAssay)
TRPC4 agonist – activators of mouse TRPC4 channel; Q9QUQ5; HEK293 TRPC4beta/mu-opioid, Fluo4 calcium fluorescence; active compounds read high; B-score at 10 µM; actives 0.49% (n = 310,000);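 active means B-score above 5 SD of library B-scores, and initial fluorescence ratio not above library mean plus 5 SD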;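 further: positive B-score marks a calcium rise read as TRPC4 activation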
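System – HEK293 cells stably co-expressing mouse TRPC4beta and mu-opioid receptor · Signal – Fluo4 calcium-sensitive dye fluorescence, kinetic, 1 Hz baseline · Benchmarks – buffer (low) and maximal DAMGO (high) · Read-out – B score of integrated fluorescence ratio per well · Incubation – dye loading 45 min room temperature, 110 s kinetic read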
TRPC6 activator – mouse TRPC6 channel activation | Q61143 | HEK293-TRPC6 membrane potential dye fluorescence; active compounds read high | B-score at 10 µM | actives 0.13% (n = 310,000) | AID 2550;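 active means B-score of the integrated fluorescence ratio above library mean plus 3 SD, and starting fluorescence ratio within library mean plus 5 SD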;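 further: higher score means more depolarization so channel activation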
TRPC4 block – inhibitors of mouse TRPC4 channel; Q9QUQ5; HEK293 TRPC4beta/mu-opioid, DAMGO-evoked Fluo4 calcium flux; active compounds read low; B-score at 10 µM; actives 0.39% (n = 300,000);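 active means B-score over 3 SD under the library average, no early fluorescence shift, positive overall ratio signal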
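material = TRPC4beta/mu-opioid receptor HEK293 cell line | probe or stimulus = sequential submaximal and maximal DAMGO stimulation | compound dosing = one concentration per compound | measured by = Fluo4 Ca2+ flux fluorescence | evaluation = integrated fluorescence ratio relative to baseline, converted to per-well B score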
TRPC4 potent – allosterically enhances the mouse TRPC4 cation channel; Q9QUQ5; HEK293 TRPC4beta/mu-opioid, DAMGO EC20, Fluo-4 Ca2+ flux; active compounds read high; B-score at 10 µM; actives 0.42% (n = 310,000); AID 2227;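 active means B-score of calcium response area above 5 SD of library B-scores, with initial fluorescence ratio within 5 SD of library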;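 further: B-score of integrated fluorescence ratio over time as area under calcium response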
TRPC6 inh – mouse TRPC6 channel inhibition. HEK293-TRPC6, membrane potential dye, ACh-evoked depolarization; active compounds read low. B-score at 10 µM. Q61143. actives 1.1% (n = 310,000);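 active means B-score under library mean minus 3 SD, initial fluorescence not abnormally high, positive integrated signal ratio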;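 further: B-score derived from integrated fluorescence ratio over the kinetic read; more negative B-score means stronger inhibition of depolarization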
Kir21 block – blocks the mouse Kir2.1 inward-rectifier potassium channel | AID 1672 | HEK293-Kir2.1, FluxOR thallium flux fluorescence; active compounds read low | B-score at 10 µM | actives 0.85% (n = 310,000);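 active means fluorescence ratio B-score at or below minus 3 SD of library scores, with starting-brightness B-score within 2 SD, cut at about -4.2 in these data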;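 further: channel flux triggered by added potassium and thallium sulfate stimulus; B-score of peak minus minimum fluorescence over baseline after thallium stimulus; more negative B-score means stronger Kir2.1 block with less thallium influx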
TRPC4 spec 2 – second check of whether TRPC6 inhibitors also affect mouse TRPC4. shares compounds with TRPC6 inh. HEK293 TRPC4/MOR, membrane potential dye fluorescence; channel activated by saturating DAMGO dose. inhibition, % at 10 µM. actives 42% (n = 920);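 active means compounds whose fluorescence signal differed from control wells by over 3 SD, either direction, in both duplicate plates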
TRPC4 spec – mouse TRPC4 off-target activity of TRPC6 inhibitors; shares compounds with TRPC6 inh; activity change, negative = inhibition, % at 10 µM; actives 61% (n = 920); HEK293 TRPC4/mu-opioid, membrane potential fluorescence;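 active means rise or fall in signal beyond 3 SD of buffer-only wells in both replicate plates, either sign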;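 further: integrated kinetic ratio of fluorescence range over baseline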
HEK293 MPD ctr 2-1 – second counter-screen for TRPC6 inhibitors: parental HEK293 cells | parental HEK293 membrane potential dye fluorescence; maximal acetylcholine challenge after compound addition | actives 31% (n = 920) | shares compounds with TRPC6 inh | signal change vs control, % at 10 µM;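 active means membrane potential signal moving either way by over 3 SD of the maximum-effect control, in both duplicate plates, meaning non-specific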
HEK293 MPD ctr-1 – checks TRPC6 inhibitor effects in parental HEK293 cells; shares compounds with TRPC6 inh; parental HEK293 membrane potential dye fluorescence; membrane potential signal change, % at 10 µM; actives 60% (n = 920); AID 2780;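 active means membrane potential signal shifting up or down by more than 3 SD of buffer-only wells, on both duplicate plates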
HEK293 MPD ctr-2 – parental HEK293 nonspecific activity of TRPC6 modulators | shares compounds with TRPC6 inh | membrane potential dye fluorescence | membrane potential signal change, % at 10 µM | actives 51% (n = 2,400);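 active means membrane potential signal moves up or down beyond 5 SD from buffer-only wells, on both duplicate plates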
HEK293 MPD ctr 2-2 – second check of TRPC6 modulator effects in parental HEK293 cells; AID 488926; actives 14% (n = 2,400); shares compounds with TRPC6 inh; membrane potential dye fluorescence; after compound, maximal acetylcholine stimulation; inhibition, % at 10 µM;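 active means membrane potential signal drops by more than 5 SD from the mean control signal, in both duplicate plates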;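 further: plate controls were acetylcholine ECmax control wells for no effect and buffer only wells for full effect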
TRPC4/MOR mod – tests whether TRPC6 modulators also affect mouse TRPC4; shares compounds with TRPC6 inh; HEK293 TRPC4/mu-opioid, membrane potential fluorescence; percent change from control (negative = decrease, positive = increase), % at 10 µM; actives 69% (n = 2,400); AID 488927;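 active means membrane potential signal moved up or down beyond 5 SD of buffer control wells, in both duplicate plates, actives on both sides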;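 further: plate controls were assay buffer wells for no effect and DAMGO maximal-effect wells for full effect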
TRPC4 ctr inh 2 – mouse TRPC4 off-target activity of TRPC6 modulators, second screen; inhibition, % at 10 µM; shares compounds with TRPC6 inh; actives 55% (n = 2,400); HEK293 TRPC4/mu-opioid, membrane potential dye fluorescence; stimulated with maximal-effect DAMGO;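 active means drop in membrane potential signal beyond 5 SD of the control wells in both duplicate plates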;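 further: TRPC4 counter screen for TRPC6 hits run under conditions tuned for TRPC6 not TRPC4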
TRPC6 block conf – mouse TRPC6 inhibitor confirmation. shares compounds with TRPC6 inh. HEK293-TRPC6, membrane potential dye, ACh-evoked depolarization. inhibition, % at 10 µM. actives 43% (n = 3,300). AID 488960;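 active means fluorescence ratio falls more than 5 SD below the full-stimulation control mean, in both duplicate runs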;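 further: integrated fluorescence ratio of peak minus minimum over baseline after agonist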
TRPC6 act confirm – mouse TRPC6 activator confirmation. shares compounds with TRPC6 inh. HEK293-TRPC6 membrane potential dye fluorescence, FDSS. activation, % at 10 µM. actives 11% (n = 2,800);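 active means ratio signal rise beyond 5 SD above unstimulated control wells' mean, seen in both duplicate runs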;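 further: plate controls were buffer EC0 wells for no effect and acetylcholine ECmax response for full effect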
An asterisk follows results filed as active; i = inactive; / = not tested or not shown; + = active, no number. Hits are enriched below; roughly 2.9% of the tested compounds scored in any of these assays.

SMILES	TRPC4 agonist	TRPC6 activator	TRPC4 block	TRPC4 potent	TRPC6 inh	Kir21 block	HEK293 MPD ctr-2	HEK293 MPD ctr 2-2	TRPC4/MOR mod	TRPC4 ctr inh 2	TRPC6 block conf	TRPC6 act confirm	others
COc1ccc(-n2c(SCCNCCO)nc3sc4c(c3c2=O)CCCC4)cc1	i	i	i	i	-5.2*	-0.16	-142%*	i	-34%*	74%*	52%*	i
CCOc1ccc2c(c1)-c1c(ssc1=S)C(C)(C)N2	i	i	i	i	-5.3*	0.61	i	i	-22%*	64%*	i	i
CN(CC(=O)NCCc1ccc(F)cc1)Cc1ccccc1	i	i	i	i	i	-0.65	/	/	/	/	/	/
Cc1cccc(/C=N/NC(=O)c2c(-c3ccccc3)noc2C)c1O	i	i	i	i	i	0.51	/	/	/	/	/	/
CN1CCN(c2ccccc2/C=C2/C(=O)Nc3ccccc32)CC1	i	i	i	i	-5*	0.26	120%*	i	46%*	72%*	i	/
Cc1cc(C)n(-c2nc(NCCC(C)C)c3c4c(sc3n2)COC(C)(C)C4)n1	i	i	i	i	i	1.6	/	/	/	/	/	/
Cc1[nH]c2ccccc2c1/C=N/Nc1ccc([N+](=O)[O-])cc1	i	11*	i	i	i	-4.4	144%*	i	36%*	i	i	56%*
Cc1cc(/C=C2\SC(=S)NC2=O)c(C)n1-c1ccccc1	i	i	i	i	i	1.4	/	/	/	/	/	/
CCOc1ccc(-c2nc(CSCC(=O)NC3CC3)c(C)o2)cc1	i	i	i	i	i	0.42	/	/	/	/	/	/
N#CC1=C(N)OC2=C(CC/C2=C\c2ccccc2)C1c1ccccc1 (centres undefined)	i	27*	i	13*	i	-9.6	576%*	i	21%*	i	i	48%*
COc1cccc2sc(N(CCN(C)C)C(=O)c3ccc4c(c3)CCCC4)nc12	i	i	i	i	-6.4*	-0.03	-111%*	98%*	-34%*	94%*	86%*	i
Cc1cccc(-c2cc3nc(C)cc(NCCCN(C)C)n3n2)c1	i	i	i	13*	-7.2*	-1.3	-194%*	74%*	-40%*	60%*	56%*	i
Cc1cc(C)n2[nH]c(=O)c(N=Nc3ccccc3)c2n1	i	i	i	i	-7.4*	2.3	/	/	/	/	i	i	TRPC4 spec 2=i;TRPC4 spec=-24%*;HEK293 MPD ctr 2-1=i;HEK293 MPD ctr-1=-388%*
CCOc1cccc(NC(=O)c2cnccc2C(F)(F)F)c1	i	i	i	i	i	-0.01	/	/	/	/	/	/
CCOC(=O)N1CCN(C(=S)NC(=O)C23CC4CC(CC(C4)C2)C3)CC1	i	i	i	i	-5*	-0.28	i	i	i	i	i	i
O=C(c1ccc(N2CCCCC2)c([N+](=O)[O-])c1)N(Cc1ccccc1)c1ccccn1	i	i	i	i	i	-1.2	/	/	/	/	/	/
Cc1cc2oc(=O)cc(Cn3ccnc3)c2cc1O	i	i	i	i	i	0.17	/	/	/	/	/	/
CCOC(=O)c1c(CN2CCCCC2)n(C)c2cc(Br)c(OC)cc12	i	i	i	i	i	-0.37	/	/	/	/	/	/
O=C(c1cccc(Cl)c1)N1CCN(C2CCCCCC2)CC1	i	i	i	i	-5.7*	-2.6	171%*	i	36%*	i	66%*	/
CC(C)(C)SCCNC(=O)COc1ccc(Cl)cc1	i	i	i	i	-5.3*	2.6	i	i	i	i	i	/
CCOC(=O)c1c(C)[nH]c(C)c1C(=O)CSc1nc2ccccc2n1CCOC	i	i	i	i	i	1.8	/	/	/	/	/	/
NNc1ccc2c(C(F)(F)F)cc(C(F)(F)F)nc2n1	i	i	i	i	i	-0.15	/	/	/	/	/	/
Cc1ccc(C(C)NC(=O)c2cc3cc(Br)ccc3oc2=N)cc1 (centres undefined)	i	i	i	i	i	-1.5	/	/	/	/	/	/
CCN1CCN(Cc2cc(=O)oc3cc4c(cc23)CCC4)CC1	i	i	i	i	-5.1*	-0.83	-70%*	i	-8.0%*	40%*	i	i
COc1ccc(C2Nc3cccc4cccc(c34)N2)cc1	i	i	i	i	-5*	-1	i	i	-16%*	45%*	i	i
c1cnc2ccc(C(c3nnnn3C3CCCC3)N3CCSCC3)cc2c1 (centres undefined)	i	19*	i	i	-6.2*	-0.74	120%*	i	32%*	i	98%*	148%*
